Assay outcomes (PubChem BioAssay)
Shown are actives, neighbours in structure and some others; about 0.44% of the full set was active somewhere.
RAD54 inh = blocks human RAD54 Holliday junction branch migration | FAM/BHQ fluorescence | inhibition, % at 10.4 µM | 0.14% of 360,000 active;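 active means mean normalized replicate activity at least 40 and at least half of replicates scoring 40 or more; inconclusive means only one of the two criteria met; inactive means mean below 40 and under half of replicates reaching 40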;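 further: inhibitors cause a drop in the FAM fluorescence signal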
PDI turbidity = PDI (human) enzyme inhibition | AID 588391 | PDI insulin aggregation turbidity, A650, 90 min | P07237 | inhibition, % at 10 µM | 0.052% of 350,000 active;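 active means mean inhibition across replicates of 30% or more, whatever share of single replicates reach that level; inconclusive means mean inhibition below 30% while every single replicate reaches 30%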
ERp5 inh = ERp5 (human) disulfide isomerase inhibition. inhibition, % at 9.99 µM. 0.05% of 350,000 active. ERp5 insulin aggregation, absorbance 650 nm, 90 min. Q15084;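 active means mean replicate inhibition above about 25%, with every replicate also reaching it, limit read from the data, passing the limit was not always enough; inconclusive means only one of those two criteria met; inactive means neither criterion met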
Target sequence (Q15084 whole entry, looked up): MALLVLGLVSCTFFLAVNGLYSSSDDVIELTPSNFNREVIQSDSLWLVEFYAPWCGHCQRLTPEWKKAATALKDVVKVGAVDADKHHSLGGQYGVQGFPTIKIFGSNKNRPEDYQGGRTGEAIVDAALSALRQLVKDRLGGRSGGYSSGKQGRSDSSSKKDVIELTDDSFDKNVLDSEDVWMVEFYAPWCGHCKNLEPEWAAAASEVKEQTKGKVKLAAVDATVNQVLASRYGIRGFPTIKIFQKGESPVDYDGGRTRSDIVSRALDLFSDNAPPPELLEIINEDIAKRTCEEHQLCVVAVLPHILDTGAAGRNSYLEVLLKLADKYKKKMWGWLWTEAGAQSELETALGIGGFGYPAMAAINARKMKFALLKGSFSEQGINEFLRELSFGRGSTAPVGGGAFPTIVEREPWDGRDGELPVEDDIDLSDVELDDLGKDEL
S100A4 MyoIIA = S100A4-myosin IIA interaction inhibition. 0.14% of 360,000 active. P26447. S100A4/TAMRA-MyoIIA peptide fluorescence polarization. inhibition, % at 10.7 µM;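 active means mean inhibition of at least 70% across replicates, with every replicate also reaching that level; inconclusive means mean inhibition reaches 70% but some replicates fall short; inactive means mean inhibition below 70%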
Target sequence (P26447 whole entry, looked up): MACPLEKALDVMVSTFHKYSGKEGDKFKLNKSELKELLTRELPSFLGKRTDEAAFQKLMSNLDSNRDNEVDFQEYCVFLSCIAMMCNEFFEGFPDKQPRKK
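Test system – S100A4 monomer (human) · Compound – single-point compound testing · Schedule – 5 min incubation before reading · Probe or stimulus – TAMRA-labelled myosin IIA heavy-chain peptide probe, 5 nM · Benchmarks – neutral control DMSO, positive control TFP · Medium – Calcium-containing HEPES buffer, pH 7.2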
FN deposit inh = fibronectin deposition inhibition; 0.086% of 350,000 active; AH1F fibroblasts, Alexa488-fibronectin deposition fluorescence, overnight; inhibition, % at 12.6 µM;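 active means mean inhibition across replicates of 30% or more, regardless of how many single replicates reach that level; inconclusive means mean under 30% yet at least half of replicates reach 30%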
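Assay system: AH1F fibroblasts / Quantity: 10000 cells per well / Medium: DMEM plus 2% serum, read in PBS / Reagent: labelled fibronectin 24 nM / Dosing: single dose, pinned / Times: 1 h cell attachment, overnight exposure to compound and label / Signal: fluorescence, ex 485 nm, em 525 nm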
PglD inh = blocks C. jejuni PglD acetyltransferase activity; purified PglD enzyme, DTNB colorimetric CoA detection; inhibition, % at 12.5 µM; 0.098% of 360,000 active; AID 602405; in the data active means inhibition above about 16%, passing the limit was not always enough; inconclusive means no clear call, values can overlap the other calls
Rad54 DNA ctr = DNA binding artifact in Rad54 counter-screen; 8% of 460 active; AC50, µM (titrated, usually from 35 µM); Acridine orange-DNA displacement, fluorescence polarization, 20 min; shares compounds with RAD54 inh; AID 651673;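 active means signal drop giving an AC50 within twice the top valid tested concentration of each sample, actives reach about 35 µM in these data; inactive means activity opposite to expected, plus the rest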;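 further: polarization loss reports compound binding to salmon sperm DNA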
Each line names hits and unclear results; the compound was inactive in the other large screens (follow-up assays come after a bar, where shown).

O=C1NC(Cc2cccc(Cl)c2)COCc2cnnn2CCC1c1ccccc1 (stereo unspecified)	none (no result: RAD54 inh, PDI turbidity, PglD inh)
CCCc1nc2c(=O)n(C)c(=O)nc-2n(C)n1	RAD54 inh 74, PDI turbidity 160, ERp5 inh 85 | Rad54 DNA ctr inactive
CN(C)CCCN(C(=O)c1ccco1)c1nc(-c2ccc(Cl)cc2)cs1	RAD54 inh 53 | Rad54 DNA ctr inactive
O=C(C[C@@H]1C[C@@H]2c3cc(NC(=O)c4ccc5c(c4)OCO5)ccc3O[C@@H]2[C@@H](CO)O1)NCCc1ccccc1	none (no result: PDI turbidity, FN deposit inh)
C[C@@H]1[C@@H](Sc2ccccc2)CC(=O)O[C@@H]1c1ccc(-c2ccccc2)cc1	none
COCC(=O)Nc1ccc2c(c1)OC[C@H](C)N(CCC(F)(F)F)C[C@H](C)[C@@H](OC)CN(C)C2=O	none (no result: PDI turbidity, FN deposit inh)
NC1=C(Cl)C(=O)c2ccccc2C1=O	none (no result: RAD54 inh, PglD inh)
COc1ccc(-c2nc(-c3ccccn3)ncc2S(C)(=O)=O)cc1	none (no result: RAD54 inh, PglD inh)
Nc1[nH]nc2nc3ccccc3cc12	none
CN(C)CCNC(=O)c1cccc(-c2cnc3c(NC=O)cc(-c4ccc(C(=O)N5CCOCC5)cc4)cn23)c1	RAD54 inh inconclusive | Rad54 DNA ctr inactive
Cc1ccc(S(=O)(=O)N(C)C[C@@H]2Oc3ccc(NC(=O)Nc4c(C)noc4C)cc3CC(=O)N([C@H](C)CO)C[C@@H]2C)cc1	none (no result: PDI turbidity, FN deposit inh)
COc1cc2nc(N(C)C)nc(N)c2cc1OC	RAD54 inh 94 (no result: ERp5 inh, S100A4 MyoIIA, FN deposit inh) | Rad54 DNA ctr inactive
CCCCN(CC)CCNC(=S)Nc1ccc2nc(N3CCN(C)CC3)cc(C)c2c1	RAD54 inh 55 | Rad54 DNA ctr inactive
COCCNC(=S)Nc1ccc2nc(N3CCCC3)cc(C)c2c1	none (no result: ERp5 inh, S100A4 MyoIIA, FN deposit inh)
CC(C)NC(=O)N(C)C[C@H]1Oc2cc(C#CC(C)(C)O)ccc2S(=O)(=O)N([C@@H](C)CO)C[C@@H]1C	none (no result: PDI turbidity)
Cc1ccc2nc(C)c3c(c2c1)N(c1ccc(F)cc1)CC3	RAD54 inh inconclusive | Rad54 DNA ctr inactive
CCCN(CCC)CCCNC(=S)Nc1ccc2nc(N3CCN(C)CC3)cc(C)c2c1	RAD54 inh 63 | Rad54 DNA ctr inactive
COc1cccc(-c2nc(N3CCN(Cc4ccccc4)CC3)c3ccccc3n2)c1O	RAD54 inh 64 | Rad54 DNA ctr inactive
CO[C@@H]1CN(C)C(=O)c2ccc(NC(=O)C3CCOCC3)cc2OC[C@@H](C)N(C(=O)c2ccccc2)C[C@H]1C	none (no result: PDI turbidity, FN deposit inh)
COc1ccc(CC(=O)Nc2cccc(-c3nnc(-c4ccc(C)cc4)o3)c2)cc1OC	none (no result: FN deposit inh)
CN(C)CCNC(=O)c1cccc(-c2cnc3c(NC=O)cc(-c4ccccc4F)cn23)c1	RAD54 inh 63 (no result: FN deposit inh) | Rad54 DNA ctr inactive
C[C@@H]1CN([C@H](C)CO)C(=O)c2cc(NC(=O)NC3CCCCC3)ccc2O[C@@H]1CN(C)Cc1ccc(C(=O)Nc2ccccc2N)cc1	none (no result: RAD54 inh, PDI turbidity, ERp5 inh, S100A4 MyoIIA, PglD inh)
Cc1c(C)n(CCN(C)C)c2ccc(C(=O)OCCN(C)C)cc12	RAD54 inh 104 | Rad54 DNA ctr inactive
Nc1ccc(-c2nc3c(ccc4ccccc43)[nH]2)cc1	RAD54 inh 50 | Rad54 DNA ctr inactive
C/C=C/c1ccc([C@@H]2[C@@H](CO)N(C(=O)C3CCC3)C23CN(S(=O)(=O)CC)C3)cc1	none (no result: RAD54 inh, PDI turbidity, FN deposit inh, PglD inh)
CN(C)CCNC(=O)c1cccc(-c2cnc3c(NC=O)cc(-c4cccs4)cn23)c1	RAD54 inh 63 | Rad54 DNA ctr inactive
COc1ccc(N2C(=O)CSC23CCCCC3)cc1	RAD54 inh inconclusive (no result: ERp5 inh, S100A4 MyoIIA) | Rad54 DNA ctr inactive
CC(=O)Nc1ccc2cc3ccc(NC(C)=O)cc3nc2c1	RAD54 inh 51 | Rad54 DNA ctr inactive
COc1ccc(Nc2nc(N3CCCCC3)c3ccccc3n2)cc1	none (no result: ERp5 inh, S100A4 MyoIIA, FN deposit inh)
COc1cc2nc(Nc3ccc(F)cc3)nc(N)c2cc1OC	RAD54 inh 59 | Rad54 DNA ctr inactive
CN(C)C(=O)c1cccc(-c2ccc3n(c2=O)C[C@H]2[C@H](CO)[C@@H](C(=O)NCC4CC4)N[C@@H]32)c1	none (no result: PDI turbidity)
CCOCCCNC(=S)Nc1ccc2nc(N3CCCC3)cc(C)c2c1	RAD54 inh 60 (no result: ERp5 inh, S100A4 MyoIIA, FN deposit inh) | Rad54 DNA ctr inactive
CC(=O)c1cccc(-c2cnc3c(NC=O)cc(-c4ccc(C(=O)N5CCOCC5)cc4)cn23)c1	none
NNC(=O)c1oc2nc(-c3cccs3)cc(-c3ccco3)c2c1N	RAD54 inh inconclusive | Rad54 DNA ctr inactive
CC(CCCN1CCCC1)Nc1ccnc2cc(Cl)ccc12 (stereo unspecified)	RAD54 inh 55 (no result: FN deposit inh) | Rad54 DNA ctr inactive
COc1ccc(OC)c(Nc2nc(NCCCN(C)C)nc(N)c2[N+](=O)[O-])c1	RAD54 inh 74 | Rad54 DNA ctr inactive
CCN(CC)CCNC(=O)c1cc2cc3ccc(OC)cc3nc2o1	RAD54 inh 50 | Rad54 DNA ctr inactive
COc1ccc(CN(C)C[C@H]2Oc3ccc(NS(=O)(=O)c4ccc(F)cc4)cc3CC(=O)N([C@H](C)CO)C[C@@H]2C)cc1	none (no result: RAD54 inh, PDI turbidity, PglD inh)
CC[C@H]1CC=CC[C@H](C)Oc2ccccc2C(=O)N(C)[C@@H](Cc2ccccc2)C(=O)N1 (mixture of isomers)	none (no result: RAD54 inh, PDI turbidity, ERp5 inh, S100A4 MyoIIA, PglD inh)
Nc1ccc(-c2nc3ccccc3[nH]2)cc1	none
C[C@H]1CN([C@@H](C)CO)C(=O)Cc2cc(NC(=O)C3CCCCC3)ccc2O[C@H]1CN(C)S(=O)(=O)c1ccccc1	none (no result: PDI turbidity, FN deposit inh)
CC(C)NC1CCC(Nc2ccnc3cc(Cl)ccc23)CC1 (stereo unspecified)	RAD54 inh inconclusive | Rad54 DNA ctr inactive
COc1ccccc1-c1ccc2n(c1=O)C[C@H]1[C@H](CO)[C@@H](C(=O)NC3CCC3)N(C(=O)NC(C)C)[C@@H]21	none (no result: PDI turbidity, FN deposit inh)
O=C(Nc1nnc(COc2ccc(Br)cc2)s1)c1ccco1	none
Oc1ccc(Nc2nc(N3CCCC3)c3ccccc3n2)cc1	RAD54 inh 60 | Rad54 DNA ctr inactive
CCOC(=O)c1c(NC(=O)c2ccc(S(=O)(=O)N3CCOCC3)cc2)sc2c1CCN(C)C2	RAD54 inh 89 (no result: FN deposit inh) | Rad54 DNA ctr inactive
Cc1ccc(OCC(=O)Nc2cccc(-c3nnc(-c4ccccc4)o3)c2)c(C)c1	RAD54 inh inconclusive (no result: ERp5 inh, S100A4 MyoIIA) | Rad54 DNA ctr inactive
Cc1cc(-c2cc(NC=O)c3ncc(-c4cccc(C(=O)NCCN(C)C)c4)n3c2)cc(C)c1O	RAD54 inh 62 | Rad54 DNA ctr inactive
CC(=O)Nc1ccc2ccccc2c1	none (no result: ERp5 inh, S100A4 MyoIIA, FN deposit inh)
CCCCN(C)CCNC(=O)c1cc2cc3ccc(OC)cc3nc2o1	RAD54 inh 53 | Rad54 DNA ctr inactive
O=C(C[C@H]1CC[C@@H]2[C@H](COC[C@H](O)CN2C(=O)Cc2ccccc2)O1)NC1CCCC1	none (no result: PDI turbidity)
O=C(Nc1nnc(COc2ccc(F)cc2)s1)c1ccco1	RAD54 inh inconclusive | Rad54 DNA ctr inactive
Cn1nc(-c2ccccn2)nc2c(=O)n(C)c(=O)nc1-2	RAD54 inh 61, PDI turbidity 139, ERp5 inh 102 | Rad54 DNA ctr inactive
Cc1c(O)ccc2c(CN3CCOCC3)cc(=O)oc12	none
CC(C)NC(=O)Nc1ccc2c(c1)C(=O)N([C@H](C)CO)C[C@H](C)[C@H](CN(C)Cc1ccc(-c3ccccc3)cc1)O2	none (no result: PDI turbidity, FN deposit inh)
